Source: ChEMBL document CHEMBL4387777, “Bis(benzoyl) phosphate inactivators of beta-lactamase C from Mtb” (Bioorg Med Chem Lett, 2019)

Assays:
[1] = Stability of the compound in pH 7.4 PIPES buffer assessed as compound hydrolysis at 5 to 10 mg by 31p-NMR analysis; assay type: physicochemical
[2] = system: Mycobacterium tuberculosis; test: Inhibition of Mycobacterium tuberculosis BlaC expressed in Escherichia coli at 100 uM using nitrocefin as substrate measured at 2 mins interval for 10 mins relative to control
Method in brief: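 Purified BlaC was screened against each compound at a single concentration of 100 µM, and percent inhibition was read. Each % inhibition value comes from n ≥ 4 determinations and is reported with its standard deviation.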

[3] = system: Mycobacterium tuberculosis; test: Time-dependent inhibition of Mycobacterium tuberculosis BlaC expressed in Escherichia coli assessed as inactivation rate constant using nitrocefin as substrate

Structure (SMILES) | Stability [1] | inhibition [2] [%] | K [3] [min⁻¹]
COc1ccc(C(=O)OP(=O)(O)OC(=O)c2ccc(OC)cc2)cc1 | Stable | 65.5 | 0.212
O=C(OP(=O)(O)OC(=O)c1ccc(C(F)(F)F)cc1)c1ccc(C(F)(F)F)cc1 | Stable | 42.5 | 
O=C(OP(=O)(O)OC(=O)c1ccc(-c2ccccc2)cc1)c1ccc(-c2ccccc2)cc1 | Stable | 0 | 
Cc1ccc(C(=O)OP(=O)(O)OC(=O)c2ccc(C)cc2)cc1 | Stable | 41.2 | 
O=C(OP(=O)(O)OC(=O)c1ccc(Cl)cc1)c1ccc(Cl)cc1 | Stable | 24.8 | 
O=C(OP(=O)(O)OC(=O)c1ccccc1)c1ccccc1 | Stable | 52.3 | 0.324
O=C(OP(=O)(O)OC(=O)c1ccc(Cl)c(Cl)c1)c1ccc(Cl)c(Cl)c1 | Stable | 20.2 | 
O=C(OP(=O)(O)OC(=O)c1ccc([N+](=O)[O-])cc1)c1ccc([N+](=O)[O-])cc1 | Unstable |  | 
N#Cc1ccc(C(=O)OP(=O)(O)OC(=O)c2ccc(C#N)cc2)cc1 | Unstable |  | 
O=C(OP(=O)(O)OC(=O)c1ccc(F)cc1)c1ccc(F)cc1 | Stable | 84.3 | 0.45
